{"source": "paper PMC6744591", "about": "(Heliyon, 2019)", "key": {"[1]": {"system": "alloxan induced diabetes rats", "assay": "Blood glucose lowering in alloxan-induced diabetic rats", "format": "in vivo, Wister rats", "procedure,_shortened": "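Alloxan at 150 mg/kg i.p. in normal saline given to Wistar rats (~190 g); rats above 120 mg/dl glucose after 5–7 days counted as diabetic. Rats fasted 12 h, water allowed, fasted throughout; 9 per group. […] Basal glucose taken first; tail-vein glucometer readings at set intervals, triplicate averages.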"}, "[2]": {"assay": "Pharmacokinetics: plasma concentration of insulin in diabetic rats", "format": "in vivo", "conditions": "for Tmax: plasma insulin, HPLC-UV"}}}
{"substance": "insulin [Ins-solu]", "values": [{"measurement": "decrease in blood glucose levels", "setting": "[1]; fasted, oral, 40.0 I.U/kg, glucometer, % of initial level", "value": "1–2%"}, {"measurement": "maximum decrease in blood glucose levels", "setting": "[1]; fasted, subcutaneous, 4.0 I.U/kg, at 4 h", "value": "> 60", "unit": "%"}, {"measurement": "time for which decrease in blood glucose level was sustained", "setting": "[1]; subcutaneous, 4.0 I.U/kg", "value": "over 4 h"}, {"measurement": "Tmax", "setting": "[2]; oral, 40 IU/kg", "value": 3.0, "unit": "h"}, {"measurement": "AUC", "setting": "[2]; subcutaneous, 4.0 IU/kg, over 12 h, linear trapezoidal rule, mean ± SD, n = 5", "value": "342.56 ± 30.9", "unit": "µg/mL/h"}, {"measurement": "Tmax", "setting": "[2]; subcutaneous, 4.0 IU/kg", "value": 1.0, "unit": "h"}]}
